# Results of several laboratories.
# Compare with care: the assays were run in different laboratories.
# BRAF V600E: Serine/threonine-protein kinase B-raf (BRAF, Homo sapiens, UniProt P15056, V600E)
# ADORA3: Adenosine receptor A3 (ADORA3, Homo sapiens, UniProt P0DMS8)
# DRD2: D(2) dopamine receptor (DRD2, Homo sapiens, UniProt P14416)
Compound,target,test,conditions,inhibition
Cc1ccc(CNC(=O)[C@H](CCc2ccccc2)NC(=O)[C@H](CCc2ccccc2)NC(=O)[C@H](CCc2ccccc2)NC(=O)c2cnc(C)cn2)cc1,"Neutrophil elastase (ELANE, Homo sapiens, UniProt P08246)","enzyme activity, inhibitor",100 µM,-8%
Cc1ccc(C(CS(=O)(=O)c2ccccc2)=NN=C2N=C(c3ccc(Br)cc3)CS2)cc1,BRAF V600E,"enzyme activity, inhibitor, ATP luminescence",0.1 µM,61%
CCN1CCCn2c1nc1c2c(=O)n(C)c(=O)n1C,ADORA3,"ligand displacement, radioligand","10 µM, cell membranes",5%
Cn1cnc(Br)c1C1=CN(c2ncnc3[nH]cnc23)CCS1,"Serine/threonine-protein kinase Nek5 (NEK5, Homo sapiens, UniProt Q6P3R8)","enzyme activity, inhibitor, radiometric",2 µM,90.4%
Oc1cccc(Nc2nc(-c3ccc(F)cc3F)cs2)c1,"Type-1 angiotensin II receptor (AGTR1, Homo sapiens, UniProt P30556)",cell-free assay,10 µM,-7.2%
Cc1ccc(C(CS(=O)(=O)c2ccccc2)=NNc2nc(C)c(N=Nc3ccccc3)s2)cc1,BRAF V600E,"enzyme activity, inhibitor, ATP luminescence",10 nM,26%
O=C(CCN1CCC(O)(c2ccc(F)cc2)C1)c1ccc2c(c1)OCCO2 (centres unmarked),DRD2,"enzyme activity, inhibitor",10 µM,41.3%
Cc1ccc(C(CS(=O)(=O)c2ccccc2)=NN=C2N=C(c3ccc(C)cc3)CS2)cc1,BRAF V600E,"enzyme activity, inhibitor, ATP luminescence",0.1 µM,43%
O=C(c1cccc(Cl)c1)N1CCN(CCNc2cc(=O)oc3ccccc23)CC1,DRD2,"enzyme activity, inhibitor",10 µM,-1.9%
CC(=O)N[C@H]1CSSC[C@@H](C(=O)N[C@@H](Cc2c[nH]c3ccccc23)C(N)=O)NC(=O)[C@@H](Cc2ccccc2)NC(=O)[C@H](CCCNC(=N)N)NC1=O,"Melanocortin receptor 3 (MC3R, Homo sapiens, UniProt P41968)","ligand displacement, radioligand","10 µM, 40 min",45%
CCCCn1c(=O)c2[nH]c(C34CC5CC(CC3C5)C4)nc2n(CCCO)c1=O,ADORA3,"ligand displacement, radioligand","10 µM, cell membranes",39%
CC(C)(C)c1nc(-c2cccc(NS(=O)(=O)c3c(F)cccc3F)c2F)c(-c2ccnc(N)n2)s1,BRAF V600E,"enzyme activity, inhibitor, ATP luminescence",10 µM,95%
CCOCCNC(=O)NC12CC3CC(CC(C3)C1)C2,"ephB (Mycobacterium tuberculosis, UniProt I6YC03)","enzyme activity, inhibitor",10 nM,8.7%
CNC(=O)c1cc(Oc2ccc(NC(=O)Nc3ccc(Cl)c(C(F)(F)F)c3)cc2)ccn1,"Tyrosine-protein kinase Blk (Blk, Mus musculus, UniProt P16277)","enzyme activity, inhibitor",10 µM,51%
CS(=O)(=O)Nc1cccc(-c2csc(NC(=O)CSc3nc4nccnc4c(=O)n3CCc3ccccc3)n2)c1,"Phosphatidylinositol 4-kinase type 2-alpha (PI4K2A, Homo sapiens, UniProt Q9BTU6)","enzyme activity, inhibitor",10 µM,0%
O=C1NCCCc2c(O)cccc21,"Protein mono-ADP-ribosyltransferase PARP16 (PARP16, Homo sapiens, UniProt Q8N5Y8)","enzyme activity, inhibitor",10 µM,0%
CC(C)c1ccccc1OCCOCC(O)CN1CCN(c2cccc(C(F)(F)F)c2)CC1 (centres unmarked),DRD2,"enzyme activity, inhibitor",10 µM,37.8%
Cc1ccc(C(CS(=O)(=O)c2ccccc2)=NNC(N)=S)cc1,BRAF V600E,"enzyme activity, inhibitor, ATP luminescence",1 µM,69%
C=CN1CCCn2c1nc1c2c(=O)n(C)c(=O)n1C,ADORA3,"ligand displacement, radioligand","10 µM, cell membranes",11%
Cc1ccc(C(CS(=O)(=O)c2ccccc2)=NNc2nc(C)c(N=Nc3cccc(C)c3)s2)cc1,BRAF V600E,"enzyme activity, inhibitor, ATP luminescence",10 µM,92%
CN1CCCn2c1nc1c2c(=O)n(C)c(=O)n1C,ADORA3,"ligand displacement, radioligand","10 µM, cell membranes",3%
O=C1C2CCCN2C(=O)N1CCCCN1CCN(c2cccc(C(F)(F)F)c2)CC1 (centres unmarked),DRD2,"enzyme activity, inhibitor",10 µM,10%
Cc1ccc(C(CS(=O)(=O)c2ccccc2)=NNC2=NC(=O)C(=NNc3ccc([N+](=O)[O-])cc3)S2)cc1,BRAF V600E,"enzyme activity, inhibitor, ATP luminescence",1 µM,72%
